Measured values as given in ChEMBL document CHEMBL1671866, “Genotyping as a tool for antibiotic resistance surveillance of Neisseria gonorrhoeae in New Caledonia: evidence of a novel genotype associated with reduced penicillin susceptibility” (2008).
≈ marks a conversion by molar mass, not a printed value.

Columns and labels:
Type in all cases: functional
Neisseria gonorrhoeae [1] = assay: Antibacterial activity against Neisseria gonorrhoeae harboring ponA L421P mutant gene by disk agar diffusion method
Method in brief: (§1)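 Clinical N. gonorrhoeae isolates from sexually transmitted infections in New Caledonia, collected over about 3 years. Susceptibility to conventional antibiotics was tested by disk agar diffusion, and beta-lactamase production by nitrocefin discs. Archival chromosomally mediated resistant isolates and WHO reference strains (WHO-C, -G, -L, -M, -O, -P; 07QA-01 to -06) served as controls.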

Neisseria gonorrhoeae [2] = assay: Antibacterial activity against Neisseria gonorrhoeae harboring wild-type penA and GS A102S mutant genes by Etest method
Method in brief: (§2)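 Penicillin G MIC (µg/ml) by E-test gradient strip on chocolate agar plus PolyVitex, read where the inhibition zone meets the strip. Test organisms were clinical gonococcal isolates from New Caledonia, grouped by genotype. Archival chromosomally mediated resistant isolates and 12 WHO reference strains served as controls.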

Neisseria gonorrhoeae [3] = assay: Antibacterial activity against Neisseria gonorrhoeae harboring KD gene by disk agar diffusion method; method in brief: as §1
Neisseria gonorrhoeae [4] = assay: Antibacterial activity against Neisseria gonorrhoeae harboring porB1b and DA G101D mutant genes by disk agar diffusion method; method in brief: as §1
Neisseria gonorrhoeae [5] = assay: Antibacterial activity against Neisseria gonorrhoeae harboring wild-type GA gene by disk agar diffusion method; method in brief: as §1
Neisseria gonorrhoeae [6] = assay: Antibacterial activity against Neisseria gonorrhoeae harboring porB1a gene by disk agar diffusion method; method in brief: as §1
Neisseria gonorrhoeae [7] = assay: Antibacterial activity against Neisseria gonorrhoeae harboring GS A102S mutant gene by disk agar diffusion method; method in brief: as §1
Neisseria gonorrhoeae [8] = assay: Antibacterial activity against Neisseria gonorrhoeae harboring Asp-345a insertion in penA and DA G101D mutant genes by Etest method; method in brief: as §2
Neisseria gonorrhoeae [9] = assay: Antibacterial activity against Neisseria gonorrhoeae harboring wild-type penA and porB1a genes by Etest method; method in brief: as §2
Neisseria gonorrhoeae [10] = assay: Antibacterial activity against Neisseria gonorrhoeae assessed as intermediate-resistant isolates by disk agar diffusion method; method in brief: as §1
Neisseria gonorrhoeae [11] = assay: Antibacterial activity against Neisseria gonorrhoeae harboring Asp-345a insertion in penA and porB1a genes by Etest method; method in brief: as §2
Neisseria gonorrhoeae [12] = assay: Antibacterial activity against Neisseria gonorrhoeae harboring wild-type GA and wild-type penA genes by Etest method; method in brief: as §2
Neisseria gonorrhoeae [13] = assay: Antibacterial activity against Neisseria gonorrhoeae harboring wild-type penA and DA G101D mutant genes by Etest method; method in brief: as §2
Neisseria gonorrhoeae [14] = assay: Antibacterial activity against Neisseria gonorrhoeae assessed as susceptible isolates by disk agar diffusion method
Method in brief: (§3)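 Clinical isolates were collected from sexually transmitted infections in New Caledonia over nearly 3 years. They were tested in vitro against conventional antibiotics by disk agar diffusion. Archival chromosomally mediated resistant isolates and 12 reference strains served as controls: WHO-C, -G, -L, -M, -O, -P and 07QA-01 to 07QA-06.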

Neisseria gonorrhoeae [15] = assay: Antibacterial activity against Neisseria gonorrhoeae by disk agar diffusion method; method in brief: as §3
Neisseria gonorrhoeae [16] = assay: Antibacterial activity against Neisseria gonorrhoeae harboring wild-type GA and Asp-345a insertion in penA genes by Etest method; method in brief: as §2
Neisseria gonorrhoeae [17] = assay: Antibacterial activity against Neisseria gonorrhoeae harboring GS gene by disk agar diffusion method; method in brief: as §1
Neisseria gonorrhoeae [18] = assay: Antibacterial activity against Neisseria gonorrhoeae harboring wild-type ponA gene by disk agar diffusion method; method in brief: as §1

Q: For `CC1(C)S[C@@H]2[C@H](NC(=O)Cc3ccccc3)C(=O)N2[C@H]1C(=O)O` [PENICILLIN G], which MIC (Neisseria gonorrhoeae [1]) is on record?
A: 0.059 µg/mL (≈ 0.176 µM)

Q: What about the MIC (Neisseria gonorrhoeae [2]) of the same compound?
A: 0.156 µg/mL (≈ 0.467 µM)

Q: What about the MIC (Neisseria gonorrhoeae [3]) of the same compound?
A: 1 µg/mL (≈ 2.99 µM)

Q: What about the MIC (Neisseria gonorrhoeae [4]) of the same compound?
A: 0.016 µg/mL (≈ 0.0478 µM)

Q: What about the MIC (Neisseria gonorrhoeae [5]) of the same compound?
A: 0.037 µg/mL (≈ 0.111 µM)

Q: What about the MIC (Neisseria gonorrhoeae [6]) of the same compound?
A: 0.031 µg/mL (≈ 0.0927 µM)

Q: What about the MIC (Neisseria gonorrhoeae [7]) of the same compound?
A: 0.155 µg/mL (≈ 0.464 µM)

Q: And the MIC (Neisseria gonorrhoeae [8])?
A: 0.133 µg/mL (≈ 0.398 µM)

Q: And the MIC (Neisseria gonorrhoeae [9])?
A: 0.011 µg/mL (≈ 0.0329 µM)

Q: What about the Activity (Neisseria gonorrhoeae [10]) of the same compound?
A: 39.9%

Q: What about the MIC (Neisseria gonorrhoeae [11]) of the same compound?
A: 0.07 µg/mL (≈ 0.209 µM)

Q: What about the MIC (Neisseria gonorrhoeae [12]) of the same compound?
A: 0.017 µg/mL (≈ 0.0508 µM)

Q: And the MIC (Neisseria gonorrhoeae [13])?
A: 0.016 µg/mL (≈ 0.0478 µM)

Q: And the Activity (Neisseria gonorrhoeae [14])?
A: 60.1%

Q: And the MIC (Neisseria gonorrhoeae [15])?
A: 0.064 µg/mL (≈ 0.191 µM)

Q: What about the MIC (Neisseria gonorrhoeae [16]) of the same compound?
A: 0.081 µg/mL (≈ 0.242 µM)

Q: And the MIC (Neisseria gonorrhoeae [17])?
A: 0.63 µg/mL (≈ 1.88 µM)

Q: What about the MIC (Neisseria gonorrhoeae [18]) of the same compound?
A: 0.067 µg/mL (≈ 0.2 µM)
